Experimental data reported in ChEMBL document CHEMBL1155311, “Synthesis and evaluation of N-[(1S,2S)-3-(4-chlorophenyl)-2-(3-cyanophenyl)-1-methylpropyl]-2-methyl-2-aminopropanamide as human cannabinoid-1 receptor (CB1R) inverse agonists” (Bioorg Med Chem Lett, 2009).

Assays:
Homo sapiens = species: Homo sapiens; experiment: Selectivity ratio of IC50 of human recombinant CB2 receptor to IC50 of human recombinant CB1 receptor
Cannabinoid receptor 1 [1] = biological target: T1, Cannabinoid receptor 1 (Homo sapiens, UniProt P21554); experiment: Displacement of [3H]CP-55940 from recombinant human CB1 receptor expressed in CHO cells; type: cell-based
Cannabinoid receptor 2 = Cannabinoid receptor 2 (Homo sapiens, UniProt P34972); experiment: Displacement of [3H]CP-55940 from recombinant human CB2 receptor expressed in CHO cell; type: cell-based
Cannabinoid receptor 1 [2] = biological target: T1, Cannabinoid receptor 1; experiment: Inverse agonist activity at human CB1 receptor assessed as forskolin-induced cAMP level by adenylyl cyclase activation flash plate assay; type: functional
Liver microsomes [3] = experiment: Metabolic stability in human liver microsomes assessed as glucuronide formation; type: ADME, Microsome
Outline: (§1)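 Rat or human liver microsomes (1 mg/mL protein) were incubated in 100 mM potassium phosphate, pH 7.4, with 10 mM MgCl2, alamethicin, 5 mM D-saccharic acid 1,4-lactone and 3 mM UDPGA. Incubation ran 90 min at 37 °C with shaking and was quenched with 2 volumes of cold acetonitrile. After centrifugation, glucuronide was detected in the supernatant by LC–MS/MS.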

Liver microsomes [4] = experiment: Metabolic stability in rat liver microsomes assessed as glucuronide formation; type: ADME, Microsome
Outline: as §1

Cytochrome P450 3A4 = Cytochrome P450 3A4 (Homo sapiens, UniProt P08684); experiment: Inhibition of CYP3A4; type: ADME
Sequence of Cytochrome P450 3A4 (P08684 whole entry): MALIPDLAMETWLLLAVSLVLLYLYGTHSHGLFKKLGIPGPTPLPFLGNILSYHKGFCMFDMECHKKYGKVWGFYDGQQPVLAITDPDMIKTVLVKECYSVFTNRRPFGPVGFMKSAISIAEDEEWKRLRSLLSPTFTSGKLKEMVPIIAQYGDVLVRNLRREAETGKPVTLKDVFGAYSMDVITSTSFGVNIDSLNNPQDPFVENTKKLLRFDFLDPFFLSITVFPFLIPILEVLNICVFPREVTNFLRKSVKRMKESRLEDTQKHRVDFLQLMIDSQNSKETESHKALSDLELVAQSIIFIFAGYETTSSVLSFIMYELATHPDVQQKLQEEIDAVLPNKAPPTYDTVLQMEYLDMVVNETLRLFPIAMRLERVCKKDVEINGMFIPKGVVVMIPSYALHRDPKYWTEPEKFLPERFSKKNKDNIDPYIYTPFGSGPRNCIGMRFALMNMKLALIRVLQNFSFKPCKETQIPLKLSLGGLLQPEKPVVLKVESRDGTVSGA

Sequence of Cannabinoid receptor 2 (P34972 whole entry): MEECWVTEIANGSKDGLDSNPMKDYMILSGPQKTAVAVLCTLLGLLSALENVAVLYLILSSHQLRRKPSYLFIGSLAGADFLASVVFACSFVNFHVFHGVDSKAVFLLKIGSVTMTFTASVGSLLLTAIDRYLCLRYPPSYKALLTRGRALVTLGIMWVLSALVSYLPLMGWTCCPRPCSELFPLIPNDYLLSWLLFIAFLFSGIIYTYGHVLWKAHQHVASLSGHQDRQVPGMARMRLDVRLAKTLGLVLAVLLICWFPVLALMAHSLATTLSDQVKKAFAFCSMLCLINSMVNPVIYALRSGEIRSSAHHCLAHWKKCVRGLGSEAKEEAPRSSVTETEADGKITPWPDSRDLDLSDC
T1 sequence (P21554 whole entry): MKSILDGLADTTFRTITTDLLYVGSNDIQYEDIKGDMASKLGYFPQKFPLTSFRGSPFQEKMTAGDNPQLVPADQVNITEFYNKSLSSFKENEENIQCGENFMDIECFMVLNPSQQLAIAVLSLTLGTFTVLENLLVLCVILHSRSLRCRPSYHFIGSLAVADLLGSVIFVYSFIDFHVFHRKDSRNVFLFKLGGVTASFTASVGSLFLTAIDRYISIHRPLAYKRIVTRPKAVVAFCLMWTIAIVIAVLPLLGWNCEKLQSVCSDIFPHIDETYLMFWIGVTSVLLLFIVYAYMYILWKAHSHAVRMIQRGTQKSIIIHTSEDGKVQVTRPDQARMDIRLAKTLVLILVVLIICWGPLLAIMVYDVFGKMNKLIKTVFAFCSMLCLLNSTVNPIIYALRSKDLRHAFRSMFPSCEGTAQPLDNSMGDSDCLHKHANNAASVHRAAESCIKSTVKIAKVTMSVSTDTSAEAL

Compound	Ratio IC50 (Homo sapiens)	IC50 (Cannabinoid receptor 1 [1]) [nM]	IC50 (Cannabinoid receptor 2) [nM]	EC50 (Cannabinoid receptor 1 [2]) [nM]	Stability (Liver microsomes [3])	Stability (Liver microsomes [4])	IC50 (Cytochrome P450 3A4) [nM]
C[C@H](NC(=O)C(C)(C)Nc1ccon1)[C@@H](Cc1ccc(Cl)cc1)c1cccc(C#N)c1	67	47.7	3210	–	–	–	–
Cc1cc(NC(C)(C)C(=O)N[C@@H](C)[C@@H](Cc2ccc(Cl)cc2)c2cccc(C#N)c2)no1	265	19.5	5160	–	–	–	–
C[C@H](NC(=O)C(C)(C)Nc1cc(C(C)(C)C)on1)[C@@H](Cc1ccc(Cl)cc1)c1cccc(C#N)c1	30	8.6	254	3.5	–	–	–
Cc1cc(NC(C)(C)C(=O)N[C@@H](C)[C@@H](Cc2ccc(Cl)cc2)c2cccc(C#N)c2)on1	84	46.1	3860	–	–	–	–
C[C@H](NC(=O)C(C)(C)Nc1nc2ccccc2n1C)[C@@H](Cc1ccc(Cl)cc1)c1cccc(C#N)c1	15	97	1410	–	–	–	–
C[C@H](NC(=O)C(C)(C)Nc1ccccn1)[C@@H](Cc1ccc(Cl)cc1)c1cccc(C#N)c1	37	49	1830	–	Stable	Stable	–
Cc1cc(NC(C)(C)C(=O)N[C@@H](C)[C@@H](Cc2ccc(Cl)cc2)c2cccc(C#N)c2)n[nH]1	20	–	–	–	–	–	–
C[C@H](NC(=O)C(C)(C)Nc1cc(C(F)(F)F)ccn1)[C@@H](Cc1ccc(Cl)cc1)c1cccc(C#N)c1	221	1.6	353	0.9	Stable	Stable	–
C[C@H](NC(C)(C)C(=O)Nc1ccc(C(F)(F)F)cn1)[C@@H](Cc1ccc(Cl)cc1)c1cccc(C#N)c1	13	132	1720	–	–	–	> 35000
C[C@H](NC(=O)C(C)(C)Nc1cc(-c2ccccc2)on1)[C@@H](Cc1ccc(Cl)cc1)c1cccc(C#N)c1	1.3	186	234	–	–	–	–
C[C@H](NC(=O)C(C)(C)Nc1ncc(Cl)cc1Cl)[C@@H](Cc1ccc(Cl)cc1)c1cccc(C#N)c1	57	12.2	699	–	–	–	–
C[C@H](NC(=O)C(C)(C)Nc1ccnn1C)[C@@H](Cc1ccc(Cl)cc1)c1cccc(C#N)c1	65	203	13300	–	–	–	–
C[C@H](NC(=O)C(C)(C)Nc1ccncn1)[C@@H](Cc1ccc(Cl)cc1)c1cccc(C#N)c1	286	49.2	14000	–	Stable	Stable	–
C[C@H](NC(=O)C(C)(C)NCCCN(C)C)[C@@H](Cc1ccc(Cl)cc1)c1cccc(C#N)c1	8.7	2980	25900	–	–	–	–
C[C@H](NC(C)(C)C(=O)Nc1cc(-c2ccccc2)on1)[C@@H](Cc1ccc(Cl)cc1)c1cccc(C#N)c1	17	136	2310	–	–	–	–
C[C@H](NC(=O)C(C)(C)Nc1ccc(C(F)(F)F)cn1)[C@@H](Cc1ccc(Cl)cc1)c1cccc(C#N)c1	43	7.5	322	3.2	–	–	2030
Cc1ccnc(NC(C)(C)C(=O)N[C@@H](C)[C@@H](Cc2ccc(Cl)cc2)c2cccc(C#N)c2)c1	15	37.7	547	–	–	–	–
C[C@H](NC(=O)C(C)(C)Nc1cc2ccccc2cn1)[C@@H](Cc1ccc(Cl)cc1)c1cccc(C#N)c1	12	10.1	117	1.9	–	–	–
Cc1cc(NC(C)(C)C(=O)N[C@@H](C)[C@@H](Cc2ccc(Cl)cc2)c2cccc(C#N)c2)[nH]n1	–	301	6110	–	–	–	–
C[C@H](NC(=O)C(C)(C)Nc1ncc(C(F)(F)F)cc1Cl)[C@@H](Cc1ccc(Cl)cc1)c1cccc(C#N)c1	23	17.9	419	–	–	–	–
